{"source": "paper PMC3971662", "about": "(The Journal of General Physiology, 2014)", "key": {"[1]": {"target": "FL4 hERG1 channels (F557L) (Homo sapiens, UniProt Q12809, F557L)", "assay": "Two-electrode voltage clamp, concatenated tetramer FL4 in Xenopus oocytes", "type": "cell-based", "conditions": "30 µM ICA, mean ± SEM", "method_in_brief": "(§1)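 F557L/WT concatenated tetramers were expressed from 50 ng cRNA and recorded 4–8 d later by two-electrode voltage clamp in pH 7.6 HEPES bath, with and without test compound. V0.5act and z came from Boltzmann fits of tails at −70 mV after 4-s steps. Inactivation: 1 s at 40 mV, then 5 s at 30 to −140 mV, with Itail/(Vret−Erev) fitted. Fold increase in Itest at 20 mV over 1–30 µM was fitted logistically (EC50, nH).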"}, "[2]": {"target": "WT3/FL1 hERG1 channels (F557L) (Homo sapiens, UniProt Q12809, F557L)", "assay": "Two-electrode voltage clamp, concatenated tetramer WT3/FL1 in Xenopus oocytes", "type": "cell-based", "conditions": "30 µM ICA, mean ± SEM", "method_in_brief": "as §1"}, "[3]": {"assay": "Limit of solubility in extracellular solution", "type": "physicochemical", "conditions": "extracellular solution pH 7.6, diluted from 20-mM DMSO stock"}, "[4]": {"target": "FL2/WT2 hERG1 channels (F557L) (Homo sapiens, UniProt Q12809, F557L)", "assay": "Two-electrode voltage clamp, concatenated tetramer FL2/WT2 in Xenopus oocytes", "type": "cell-based", "conditions": "30 µM ICA, mean ± SEM", "method_in_brief": "as §1"}, "WT4 hERG1 channels": {"target": "WT4 hERG1 channels (Homo sapiens, UniProt Q12809)", "type": "cell-based", "conditions": "for fold increase in Itest (isochronal, 4 s): 10 µM ICA, stated for WT and WT4 together", "method_in_brief": "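WT4 tetramers (50 ng cRNA, 4–8 d) were studied by two-electrode voltage clamp in pH 7.6 bath, 2 mM KCl. Tests used 4-s steps, −70 to 50 mV, with tails at −70 mV and Boltzmann fits (V0.5act). Inactivation: 40 mV prepulse, then 5 s at 30 to −140 mV. Concentration-response of Itest at 20 mV or of Itail-max was fitted logistically (EC50, nH). Some Itail-Vret runs used 20 mM KCl bath.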"}, "[5]": {"target": "FL1/WT1/FL1/WT1 hERG1 channels (F557L) (Homo sapiens, UniProt Q12809, F557L)", "type": "cell-based", "conditions": "30 µM ICA, mean ± SEM", "method_in_brief": "as §1"}, "[6]": {"target": "FL1/WT3 hERG1 channels (F557L) (Homo sapiens, UniProt Q12809, F557L)", "assay": "Two-electrode voltage clamp, concatenated tetramer FL1/WT3 in Xenopus oocytes", "type": "cell-based", "conditions": "30 µM ICA", "method_in_brief": "as §1"}, "[7]": {"target": "FL1/WT1/FL2 hERG1 channels (F557L) (Homo sapiens, UniProt Q12809, F557L)", "type": "cell-based", "method_in_brief": "as §1"}, "WT hERG1 channels": {"target": "WT hERG1 channels (Homo sapiens, UniProt Q12809)", "type": "cell-based", "conditions": "10 µM ICA, stated for WT and WT4 together", "method_in_brief": "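Oocytes were injected with 10 ng cRNA for single WT subunits and recorded 1–3 d later by two-electrode voltage clamp. Bath (mM): 98 NaCl, 2 KCl, 1 CaCl2, 1 MgCl2, 5 HEPES, pH 7.6. Test compound was diluted from a 20 mM DMSO stock just before use. Itest was taken at the end of 4-s steps (−70 to 50 mV); tails at −70 mV were Boltzmann-fitted for V0.5act and z. Mean ± SEM, n = oocytes.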"}}, "note": "Read-outs that look alike come from different tables or passages of the source.", "data": [{"molecule": "O=C(Nc1ccc(Oc2ccccc2)cc1)c1cccc([N+](=O)[O-])c1", "note": "[ICA, 3-nitro-N-(4-phenoxyphenyl) benzamide]", "values": [{"measurement": "V0.5act (half-point of channel activation)", "setting": "[1]", "value": "−18.7 ± 1.0", "unit": "mV"}, {"measurement": "V0.5inact (V0.5 for C-type inactivation)", "setting": "[1]", "value": "−98.8 ± 7.8", "unit": "mV"}, {"measurement": "z (equivalent charge) for activation", "setting": "[1]", "value": "3.60 ± 0.15"}, {"measurement": "z for inactivation", "setting": "[1]", "value": "0.69 ± 0.04"}, {"measurement": "V0.5act (half-point of channel activation)", "setting": "[2]", "value": "−36.7 ± 1.1", "unit": "mV"}, {"measurement": "V0.5inact (V0.5 for C-type inactivation)", "setting": "[2]", "value": "49.9 ± 4.0", "unit": "mV"}, {"measurement": "z (equivalent charge) for activation", "setting": "[2]", "value": "3.57 ± 0.39"}, {"measurement": "z for inactivation", "setting": "[2]", "value": "1.21 ± 0.03"}, {"measurement": "limit of solubility", "setting": "[3]", "value": 0.03, "unit": "mM"}, {"measurement": "V0.5act (half-point of channel activation)", "setting": "[4]", "value": "−37.1 ± 0.4", "unit": "mV"}, {"measurement": "V0.5inact (V0.5 for C-type inactivation)", "setting": "[4]", "value": "−22.4 ± 9.3", "unit": "mV"}, {"measurement": "z (equivalent charge) for activation", "setting": "[4]", "value": "3.88 ± 0.48"}, {"measurement": "z for inactivation", "setting": "[4]", "value": "0.46 ± 0.01"}, {"measurement": "fold increase in Itest (isochronal, 4 s)", "setting": "WT4 hERG1 channels; at 20 mV", "value": 20, "unit": "fold"}, {"measurement": "fold increase in Itest (isochronal, 4 s)", "setting": "WT4 hERG1 channels; at −30 mV", "value": 4, "unit": "fold"}, {"measurement": "effect on Itail at potentials more negative than −100 mV", "setting": "WT4 hERG1 channels; 30 µM ICA, WT4, bath solution containing 20 mM KCl", "value": "did not cause an increase in Itail"}, {"measurement": "V0.5inact (V0.5 for C-type inactivation)", "setting": "WT4 hERG1 channels; 30 µM ICA, WT4, mean ± SEM", "value": "57.8 ± 4.1", "unit": "mV"}, {"measurement": "z for inactivation", "setting": "WT4 hERG1 channels; 30 µM ICA, WT4, mean ± SEM", "value": "1.17 ± 0.05"}, {"measurement": "nH (Hill coefficient) for increase in Itest at 20 mV", "setting": "WT4 hERG1 channels; ICA, WT4", "value": 1.7}, {"measurement": "increase in current at Vt of 20 mV, WT4 channels compared with FL1/WT1/FL2 channels", "setting": "WT4 hERG1 channels; ICA, ratio WT4 vs FL1/WT1/FL2", "value": "~13", "unit": "fold"}, {"measurement": "EC50", "setting": "WT4 hERG1 channels; read-out: EC50 for increase in Itest measured at 20 mV, ICA, WT4", "value": 9.1, "unit": "µM"}, {"measurement": "V0.5act (half-point of channel activation)", "setting": "[5]", "value": "−29.6 ± 1.6", "unit": "mV"}, {"measurement": "V0.5inact (V0.5 for C-type inactivation)", "setting": "[5]", "value": "−33.7 ± 16.0", "unit": "mV"}, {"measurement": "z (equivalent charge) for activation", "setting": "[5]", "value": "3.00 ± 0.25"}, {"measurement": "z for inactivation", "setting": "[5]", "value": "0.56 ± 0.03"}, {"measurement": "V0.5act (half-point of channel activation)", "setting": "[6]; mean ± SEM", "value": "−34.5 ± 1.5", "unit": "mV"}, {"measurement": "V0.5inact (V0.5 for C-type inactivation)", "setting": "[6]; mean ± SEM", "value": "28.5 ± 6.0", "unit": "mV"}, {"measurement": "z (equivalent charge) for activation", "setting": "[6]; mean ± SEM", "value": "4.06 ± 0.39"}, {"measurement": "z for inactivation", "setting": "[6]; mean ± SEM", "value": "0.95 ± 0.13"}, {"measurement": "positive shift in V0.5inact", "setting": "[6]; n = 4", "value": "70 ± 3", "unit": "mV"}, {"measurement": "V0.5act (half-point of channel activation)", "setting": "[7]; 30 µM ICA, mean ± SEM", "value": "−19.5 ± 2.9", "unit": "mV"}, {"measurement": "V0.5inact (V0.5 for C-type inactivation)", "setting": "[7]; 30 µM ICA, mean ± SEM", "value": "−72.5 ± 7.7", "unit": "mV"}, {"measurement": "z (equivalent charge) for activation", "setting": "[7]; 30 µM ICA, mean ± SEM", "value": "2.80 ± 0.22"}, {"measurement": "z for inactivation", "setting": "[7]; 30 µM ICA, mean ± SEM", "value": "0.61 ± 0.05"}, {"measurement": "shift in V0.5inact", "setting": "[7]; 30 µM ICA, n = 4", "value": "6.6 ± 1.6", "unit": "mV"}, {"measurement": "nH (Hill coefficient) for increase in Itest at 20 mV", "setting": "[7]; ICA", "value": 2.0}, {"measurement": "EC50", "setting": "[7]; read-out: EC50 for increase in Itest measured at 20 mV, ICA", "value": 11.8, "unit": "µM"}, {"measurement": "fold increase in Itest (isochronal, 4 s)", "setting": "WT hERG1 channels; at 20 mV", "value": 20, "unit": "fold"}, {"measurement": "fold increase in Itest (isochronal, 4 s)", "setting": "WT hERG1 channels; at −30 mV", "value": 4, "unit": "fold"}]}]}
